Compound activity (PubChem BioAssay)
An excerpt weighted towards active compounds, which were near 3.8% of everything screened.
Hep lipid drop: inhibitors of hepatocyte lipid droplet formation, primary screen, imaging, high-throughput imaging, BODIPY stain. inhibition, % at 6.5 µM. AML12 mouse hepatocytes, oleate lipid droplets. actives 0.4% (n = 240,000). AID 1656, 2009;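 active means lipid droplet intensity inhibited by at least 50%, with more than 500 cells counted; inconclusive means wells with under 300 cells, treated as cytotoxic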
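Technique: fluorescence imaging, 20x objective, two fields per well / Assay system: AML12 hepatocytes (mouse) / Measure: % inhibition of lipid droplet signal / Doses: 6.5 µM single-point dosing / Incubation: overnight exposure / Reagent: 100 µM oleic acid challenge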
HCV NS3 hel inh: inhibitors of HCV NS3 helicase, primary screen, biochemical, Cy5 molecular beacon fluorescence; Hepatitis C virus NS3 helicase; NS3 helicase DNA unwinding; inhibition, % at 10.9 µM; actives 0.56% (n = 290,000); AID 1800, 2009;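 active means inhibition above the mean of all tested compounds plus 3 SD, set per campaign, cut at about 35% in these data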;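 further: 0% = DMSO wells and 100% = thioflavine S control wells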
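System: NS3 helicase fragment of HCV / Schedule: 1 h at 25 °C / Control set: DMSO alone as 0% and 110 µM thioflavine S as 100% / Reagent: Cy5/quencher beacon DNA duplex and ATP to start / Technique: Cy5 fluorescence / Replication: singlicate / Evaluation: % inhibition of end-to-start signal ratio versus controls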
HSP90 inh: HSP90 inhibitors, primary screen, cell lysate, luminescence. Heat shock protein HSP 90 (rabbit reticulocyte lysate; luciferase refolding). inhibition, % at 5.6 µM. Rabbit reticulocyte lysate, luciferase refolding luminescence, 3 h. actives 0.91% (n = 290,000);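 active means inhibition above the screen-wide mean plus 3 SD, computed separately per campaign, cut at about 16% in these data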;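 further: 0% = DMSO wells and 100% = 60 µM geldanamycin wells; inhibitors lower the luminescence because luciferase stays unfolded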
HSF1 activator: HSF-1 activators, primary screen, NIH3T3-HGL cells, MG132 stress, luminescence, single point. NIH3T3-HGL HSF-1 luciferase reporter, 8 h; 100% = twice DMSO control signal. activation, % at 9 µM. actives 1.7% (n = 300,000);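 active means mean replicate activation of at least 50% with a set share of replicates each reaching 50%; inconclusive means only one of those two conditions met; inactive means mean below 50% and too few replicates reaching it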;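 further: 0% = median of the neutral control wells and 100% = twice that signal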
HSF1 inh: HSF1 inhibitors in luciferase reporter cells, primary screen, cell-based, NIH3T3, luminescence | actives 0.77% (n = 300,000) | NIH3T3-HGL HSE-luciferase, MG132-induced, luminescence 8 h; stronger effect = lower value | AID 2098, 2009 | activity change, negative = inhibition, % at 7.5 µM (by protocol);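 active means more than half of replicate wells show activity change below -50%, luminescence cut by over half; inconclusive means some wells, but at most half, below -50%; inactive means no replicate well below -50%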;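 further: luciferase reports HSF-1 transcriptional activity via heat shock element; 0% = median of DMSO wells and -100% = zero luminescence signal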
Starred values were filed as active, the others as inactive; ? = inconclusive; / = no result given.

SMILES	Hep lipid drop	HCV NS3 hel inh	HSP90 inh	HSF1 activator	HSF1 inh
COc1nc(C)ccc1-c1noc(-c2cccs2)n1	6	-12	4	62*	21
COc1ccc2cc(C(=O)/C=C/c3cc(OC)c(OC)c(OC)c3)ccc2c1	7	-14	12	95*	55
CCC(C)[C@H](NC(=O)C1CC(=O)N(c2ccc3c(c2)OCO3)C1)C(=O)NC1CCCCC1 (stereo partly drawn)	14	6	-3	3	0
CCCCN(C)C(=O)C1CCC(CNS(=O)(=O)c2ccc3c(c2)CC(C)N3C(=O)C2CC2)CC1 (stereo not drawn)	23	-4	-1	61*	15
O=C(NCC1CCCN(C(=O)Cc2ccccc2Cl)C1)c1ccc(F)cc1 (stereo not drawn)	-13	27	2	-9	-4
Cc1cc(C)cc(C(=O)NC(=S)Nc2ccc3c(c2)OCCO3)c1	-17	9	2	122*	71
COc1cc2sc(NC(=O)c3ccco3)nc2cc1Cl	-31	-18	2	26	12
Cc1cccc(Nc2nc(-c3ccncc3)cs2)c1	?	4	-5	12	-1
CCC1(c2ccccc2)NC(=S)N(c2ccc(C)c(C)c2)N1 (stereo not drawn)	5	6	-2	52*	21
COc1ccc(-c2nc(CS(=O)CC(=O)NCCCN3CCOCC3)c(C)o2)cc1OC (stereo not drawn)	-4	16	0	18	7
CC(C)NC(=O)c1c(O)c2cccc3c2n(c1=O)CCC3	1	-6	2	2	-6
O=C(O)CCSc1nc2ccccc2s1	-6	4	12	-65	-63*
O=C(c1ccco1)N1CCN(c2ccc(Cl)c(Cl)c2)CC1	/	-10	1	99*	58
Cc1c(N=NC2=C(O)CC(C)(C)CC2=O)c(=O)n(-c2ccccc2)n1C	24	1	-3	-1	-5
NC(=O)c1ccsc1NC(=O)COc1ccccc1	1	-2	5	69*	37
CN(C)S(=O)(=O)c1ccc(-c2csnn2)s1	9	8	3	-89	-86*
CCCN1Cc2cccc(C(=O)N3CCN(c4ccc(OC)cc4)CC3)c2C1=O	-2	-4	0	-69	-60*
O=S(=O)(c1cc(Cl)ccc1Cl)N1CC2CCCN2c2ccc(C(F)(F)F)cc21 (stereo not drawn)	/	-4	3	70*	25
CCc1cc2c(=O)c(-c3ccc4c(c3)OCCO4)coc2cc1OC(=O)c1ccco1	1	-2	1	30	28
COc1ccc(N(Cc2cc(=O)[nH]c3ccccc23)C(=O)C(C)C)cc1	/	4	0	-4	0
CC(=O)c1cccc(NC(=O)N2CCC(NC(=O)C3CCCCC3)CC2)c1	-5	5	1	9	3
O=C(O)c1cccc(Nc2nc(N3CCOCC3)nc(N3CCOCC3)n2)c1	-2	-12	3	-7	-4
COc1cccc(/C=N/Nc2nc(-c3cccnc3)nc3ccccc23)c1	-5	-2	-2	1	1
COc1ccccc1N1CCN(C(CNS(=O)(=O)c2ccccc2)c2ccccc2)CC1 (stereo not drawn)	16	-15	-1	57*	6
Cc1cccc(CSc2nc3c(c(-c4cccs4)c2C#N)CN(C)CC3)c1	30	-35	-4	77*	47
SMILES	Hep lipid drop	HCV NS3 hel inh	HSP90 inh	HSF1 activator	HSF1 inh
CC(C)(C)NC(=O)C(c1ccncc1)N(Cc1ccc(F)cc1)C(=O)c1ccc(-c2ccccc2)[nH]1 (stereo not drawn)	13	-26	-1	87*	90
Cc1cc(NC(=O)CSc2nc3c(cc2C#N)CCCC3)no1	-3	-8	1	71*	45
CCOc1ccc(/C=N/NC(=S)NC2CC3C=CC2C3)cc1 (stereo not drawn)	36	-4	-3	53*	35
CC1CC(C)CN(C(=O)c2cc3ccccc3o2)C1 (stereo not drawn)	/	/	/	16	13
CCOC(=O)CNC(=O)c1cc(-c2ccccn2)nc2c(C)c(Cl)ccc12	/	-3	-5	15	5
N#C/C(=C/c1cn(CC(=O)O)c2ccccc12)C(=O)NCc1ccccc1	-2	18	0	1	-7
Brc1ccc(CSc2nnc(-c3ccccn3)n2Cc2ccco2)cc1	/	-7	2	145*	105
COCCn1nnnc1C(c1ccccc1OC)N1CCc2ccccc2C1 (stereo not drawn)	/	-4	3	95*	50
O=C(Cc1ccc(F)cc1)Nc1nnc(SCC(=O)N2CCCCC2)s1	8	5	-3	7	1
CC1(C(=O)N2CCN(c3ccccc3)CC2)CC1(Cl)Cl (stereo not drawn)	42	-5	-2	-15	-2
COc1cccc2sc(N(C)c3ccccc3)nc12	25	-7	12	64*	19
Cc1ccc(-n2cc(CN3CCN(Cc4nccn4C)CC3)c(-c3cccc(C)c3)n2)cc1	0	-55	-1	51*	28
O=C(COc1ccc2c(c1)oc(=O)c1ccccc12)NCC1CCC(C(=O)O)CC1 (stereo not drawn)	0	6	-3	15	0
O=C(CN1CCN(Cc2ccccc2)CC1)N1CCCCCC1	10	2	0	5	-8
Cc1csc(NC(=O)c2cc3c(s2)CCC3)n1	/	-7	3	54*	13
C=CCc1ccc(OCC(O)COCC)c(OC)c1 (stereo not drawn)	0	-2	0	26	14
CCNc1nc(NCC)n2c(SCC(=O)c3ccc(C(C)C)cc3)nnc2n1	-39	-6	-1	51*	-4
C=CCNC(=O)C1CC(=O)N(c2ccc(OCC(=O)N3CCCC3)cc2)C1 (stereo not drawn)	1	-4	0	-15	-3
Cc1ccc(NC(=O)C2(C)Cc3ccccc3C(=O)O2)cc1 (stereo not drawn)	-26	5	3	9	3
[O-][n+]1ccccc1SCc1ccccc1	/	/	/	4	1
CC1(C)C2CCC(C2)C1(C)NC(=O)CN1CCCC1 (stereo not drawn)	/	13	-1	8	1
O=C(NC(=S)NCCC1=CCCCC1)c1ccco1	-8	0	0	62*	27
Cc1ccc(C)c(NC(=O)CS(=O)(=O)c2cn(C)c3ccccc23)c1	-11	7	1	54*	29
